# OX1R antag-1 = OX1R (HCRTR1) antagonists, primary screen, fluorescence, CHO/OX1R cells, Fluo-8 calcium, orexin A. Fluo-8 calcium fluorescence. Orexin/Hypocretin receptor type 1 (Homo sapiens), O43613. actives 0.43% (n = 330,000). inhibition, % at 5 µM;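 active = inhibition above its plate's threshold, mean inhibition of all tested compounds on the plate plus 3 SD, cut at about 37% in these data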
# GalR3 antag = GalR3 antagonists in HEK293 cells, primary screen, cell-based, fluorescence readout | Galanin receptor type 3 (Homo sapiens), O60755 | HEK293 GalR3-CNG cAMP membrane potential fluorescence; galR3 body fused to GalR1 C-terminus | inhibition, % at 3 µM | actives 0.44% (n = 360,000) | AID 651719, 2012;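 active = inhibition above the screen-wide average plus 3 SD, cut at about 13% in these data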;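 note: forskolin and galanin both at EC90 stimulate the cells; cAMP rise reported by CNG channel membrane potential dye signal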
# Target sequence (O60755 1-299 limits assumed): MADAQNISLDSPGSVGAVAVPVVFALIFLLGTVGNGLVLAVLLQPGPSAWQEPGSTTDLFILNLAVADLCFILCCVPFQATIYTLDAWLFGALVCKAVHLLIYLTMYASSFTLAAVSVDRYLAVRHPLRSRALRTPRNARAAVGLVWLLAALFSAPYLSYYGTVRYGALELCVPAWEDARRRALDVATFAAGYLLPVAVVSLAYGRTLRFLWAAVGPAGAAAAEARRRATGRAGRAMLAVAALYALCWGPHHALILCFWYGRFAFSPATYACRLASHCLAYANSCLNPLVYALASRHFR
# GPR7 antagonist = GPR7 receptor antagonists, primary screen, cell-based, fluorescence, single concentration | Neuropeptides B/W receptor type 1 (Homo sapiens), P48145 | GPR7-expressing cells, fluorescence antagonist assay | inhibition, % at 4.4 µM | actives 1.1% (n = 290,000) | AID 1861, 2009; in the data active = inhibition above about 16%, passing the limit was not always enough;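 note: cells stimulated with the agonist NPW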
# Target sequence (P48145 whole entry, looked up): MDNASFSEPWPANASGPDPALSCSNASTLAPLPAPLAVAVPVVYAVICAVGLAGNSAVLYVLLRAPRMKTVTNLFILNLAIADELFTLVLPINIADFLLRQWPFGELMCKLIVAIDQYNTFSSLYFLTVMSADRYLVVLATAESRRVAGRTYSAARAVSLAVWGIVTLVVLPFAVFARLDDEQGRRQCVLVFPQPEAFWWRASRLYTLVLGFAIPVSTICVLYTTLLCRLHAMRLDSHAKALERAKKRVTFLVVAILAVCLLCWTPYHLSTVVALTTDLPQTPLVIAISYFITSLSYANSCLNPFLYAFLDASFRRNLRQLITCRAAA
# OX1R antag-2 = antagonists of human orexin 1 receptor (OX1R); Orexin/Hypocretin receptor type 1 (Homo sapiens), O43613; actives 1.8% (n = 330,000); inhibition, % at 6.6 µM; OX1R-expressing cells, FRET antagonist read-out; in the data active = inhibition mostly above about 38%, no sharp cut-off; inactive = mostly below about 40%
# CHO parental Ca = ATP-evoked calcium signal inhibitors, parental CHO, primary screen, counter-screen for OX1R antagonist project, cell-based, fluorescence, Fluo-8 calcium dye | parental CHO-K1, ATP-induced calcium, Fluo-8 fluorescence | inhibition, % at 5.6 µM | actives 0.63% (n = 330,000) | AID 463079, 2010;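 active = inhibition above that plate's mean sample inhibition plus 3 SD, cut at about 26% in these data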
#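 Test system: untransfected parental CHO cell line. Compound: one dose, 5.6 µM nominal. Detection: intracellular calcium via Fluo-8 no-wash fluorescent dye. Measure: % inhibition. Benchmarks: ATP-challenged DMSO wells low, unchallenged DMSO wells high.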
# Hits are given with their value; 0 = inactive; - = no result given. A selection: hits, their analogues and other compounds. The true share with any hit is near 3.1%.
SMILES,OX1R antag-1,GalR3 antag,GPR7 antagonist,OX1R antag-2,CHO parental Ca
Cc1cc(C)cc(N(C(=O)Cc2cccs2)C(C(=O)NC2CCCCC2)c2ccccn2)c1 (stereo not given),0,0,0,65,0
c1ccc(NCc2nc3ccccc3n2CCOc2ccccc2)cc1,0,0,0,68.4,0
O=c1[nH]c2cc3c(cc2cc1CN(Cc1ccccc1)Cc1nnnn1Cc1ccco1)OCCO3,-,0,0,-,-
Cc1ccc(S(=O)(=O)NCCc2ccncc2)cc1[N+](=O)[O-],0,0,0,0,0
CCc1noc(C)c1C(=O)Nc1nc(-c2cccs2)cs1,0,0,-,51.2,0
CC1CN(C(=O)c2cc([N+](=O)[O-])cc([N+](=O)[O-])c2)CC(C)O1 (stereo not given),0,0,0,61.8,0
CCCCN(C)C(=O)CCCc1c[nH]c2ccccc12,0,0,19.4,0,0
Cn1nnnc1SCC(=O)Nc1ccccc1[N+](=O)[O-],0,0,0,0,0
CCOC(=O)[C@]12CCCC=C1N(Cc1ccccc1)C(=O)[C@H](CC(=O)N1CCCCCC1)C2,-,0,-,-,-
Cc1cccc(NC(=S)NC(=O)CCc2ccccc2)c1C,0,0,0,0,0
Cc1sc2ncn(CC(=O)NCCCOC(C)C)c(=O)c2c1S(=O)(=O)N1CCN(c2ncccn2)CC1,0,0,0,0,0
CCCCNC(=O)C1CCN(S(=O)(=O)c2ccc3c(c2)CC(C)N3C(=O)C2CC2)CC1 (stereo not given),0,0,0,0,0
Cc1ccc(C(=O)OC2CCN(c3ccc([N+](=O)[O-])cc3)CC2)cc1,0,0,0,0,0
O=C1CCCN1c1ccc(S(=O)(=O)NCCOc2ccccc2)cc1,0,0,0,0,0
Cc1ccc(C(=O)c2coc3c2C(=O)C(=O)c2ccccc2-3)cc1,0,0,0,46.8,0
CNC(C)C#Cc1ccc2oc3cccc(OC)c3c(=O)c2c1 (stereo not given),0,0,0,48,0
Cc1cc(NC(=O)c2ccccc2Cl)c(C(C)C)cc1O,0,0,0,0,0
CCCOc1ccc(C(=O)Nc2ccc(CN3CCOCC3)cc2)cc1,0,0,0,0,0
COCCNC(=O)CN(C(=O)c1ccc(N2CCCC2)nc1)c1ccccc1,0,0,25,0,0
O=C(NCC(c1ccc(F)cc1)N1CCOCC1)c1ccc([N+](=O)[O-])o1 (stereo not given),0,0,-,48,0
O=C(Nc1cccnc1)c1ccc([N+](=O)[O-])cc1Cl,0,0,0,56,0
Cc1ccc(C(=O)OCC(=O)N(Cc2ccccc2)C(C)C)cc1C,0,0,-,36,0
COc1ccc(NC(=O)C2(C)CCCN2C(=O)C(C)C)cc1OC (stereo not given),-,0,-,-,-
Clc1ccc2c(c1)Nc1ccccc1CC2,0,0,-,0,0
O=C(CNC(=O)c1cccc(F)c1)N/N=C/c1ccc([N+](=O)[O-])s1,0,0,0,49.5,0
SMILES,OX1R antag-1,GalR3 antag,GPR7 antagonist,OX1R antag-2,CHO parental Ca
COc1cc(Nc2ccc(S(N)(=O)=O)cc2)c([N+](=O)[O-])nc1[N+](=O)[O-],0,0,0,48,0
CC(=O)C1=C(C)Nc2ncnn2C1c1ccc(C)cc1 (stereo not given),0,0,0,0,0
Cc1cc(-c2ccc(S(=O)(=O)N(C)Cc3ccccc3)cc2)on1,0,0,0,0,38
O=C(CN1CCCCCC1)Nc1cc([N+](=O)[O-])ccc1Cl,0,0,0,62.5,0
O=C1NC(=S)S/C1=C\c1cc(Cl)ccc1Cl,-,0,-,-,-
Cc1ccc(N=Nc2ccc(O)c3ncccc23)cc1C,0,0,0,0,0
CSC1=C(C#N)C2(CCCC2)C(C#N)=C(N)N1,0,-,0,0,0
Cc1cccc(NC(=O)C2CCCCN2S(=O)(=O)c2ccccc2)c1C (stereo not given),0,0,-,33,0
O=S(=O)(NCC1CCCO1)c1cccc2nsnc12 (stereo not given),0,0,0,41,0
COc1ccc(-c2nnc(C3CCN(S(=O)(=O)c4ccccc4)CC3)o2)cc1,0,-,0,0,0
COc1ccc(-c2cc(C)no2)cc1S(=O)(=O)N1CCN(c2cccc(C)c2)C(C)C1 (stereo not given),0,0,0,0,0
O=C(O)c1cc([N+](=O)[O-])c(NCc2cccnc2)c([N+](=O)[O-])c1,0,0,0,76,0
C[C@H](CO)N1C[C@H](C)[C@H](CN(C)S(=O)(=O)c2ccc3ccccc3c2)OCc2cnnn2CCCC1=O,-,0,-,-,-
O=c1[nH]c(CSc2nc3ccccc3[nH]2)nc2c1cnn2-c1ccccc1,90,0,0,106,52
O=[N+]([O-])c1c(NCc2ccco2)ccc2nonc12,0,0,0,68,0
COc1cc(/C=C/C(=O)OCC(=O)N2c3ccccc3NC(=O)C2(C)C)cc(OC)c1OC,0,0,-,39,0
Cc1cccc(OCCN2C(=O)C(=O)c3cc(C)ccc32)c1,0,0,0,0,0
O=C(OCC(=O)N1CCC(c2ccccc2)=N1)c1ccc([N+](=O)[O-])s1,0,0,-,61,0
O=C(c1ccc(Cn2c(=S)[nH]c3ccccc3c2=O)cc1)N1CCN(c2ccccn2)CC1,0,0,0,0,0
Cc1ccc(C)c(C(=O)COC(=O)c2n[nH]c3ccccc23)c1,0,0,-,35.7,0
O=C(COC(=O)Cc1c(F)cccc1Cl)NC(=O)c1ccccc1,0,0,0,0,0
COc1ccc(Cn2c(=N)c(C(=O)NCC3CCCO3)cc3c(=O)n4ccccc4nc32)cc1 (stereo not given),0,0,0,61,0
Cc1oc(C(C)(C)C)cc1C(=O)NCc1ccc2c(c1)OCO2,0,0,0,0,0
CCOC(=O)c1c(CN2CCCCC2)n(C)c2cc(Br)c(O)cc12,0,0,0,0,0
O=C(O)c1ccccc1Nc1ccc([N+](=O)[O-])c2nonc12,0,-,0,34,0
COc1ccc(C2NCCc3c2[nH]c2ccccc32)cc1COc1ccc(F)cc1 (stereo not given),0,0,46.4,0,31.9
O=C(C1CCC1)N1CCc2cc(S(=O)(=O)NCCN3CCN(c4ccccc4F)CC3)ccc21,0,0,0,0,51
O=C(Nc1cccnc1)c1cc(-c2cc(Cl)ccc2O)n[nH]1,0,0,0,67,0
CCOC(=O)c1c(C)[nH]c(C(=O)CSc2ccccc2)c1C,0,0,0,0,0
COc1ccc(C)cc1NC(=O)C1CCCCN1S(=O)(=O)c1ccccc1 (stereo not given),0,0,-,66,0

# Screens (PubChem BioAssay)
